Measurements reported in ChEMBL document CHEMBL1157107, “Gastroprotective effect of carnosic acid gamma-lactone derivatives” (J Nat Prod, 2010).

Experiments:
[1] = system: MRC5; assay: Cytotoxicity against human MRC5 cells after 24 hrs by neutral red uptake assay; assay type: cell-based; conditions: MRC5, 24 h
In short: (§1)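 Confluent monolayers, seeded at 25 000 cells/mL, were used. MRC-5 and Hep G2 were grown in MEM and AGS in Ham F-12, all with 10% heat-inactivated FBS at 37 °C and 5% CO₂. Cells were exposed for 24 h to 0–1000 µM compound with 1% DMSO final. Viability was read by neutral red uptake as % of control, with quadruplicates in three separate experiments. IC50 was read graphically from dose-response curves.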

[2] = system: Mus musculus; assay: Gastroprotective activity in Swiss albino mouse assessed as reduction in HCl/EtOH-induced gastric lesions at 20 mg/kg, po dosed 50 mins before HCl/EtOH challenge measured after 1 hr relative to control; assay type: functional, Stomach; parameters: scale not given: the % may be the effect or the level left
In short: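 Male Swiss albino mice (30 ± 3 g) were randomised into groups of 7 and fasted 24 h with free water. Dosing was oral at 10, 20 or 40 mg/kg; controls received 12% Tween 80. Mice were killed 1 h after HCl/EtOH, and stomachs were saline-inflated, fixed in 5% formalin for 30 min and opened. Lesion index is the summed lesion length (mm); % reduction is versus control. ANOVA with Dunnett's test.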

[3] = system: AGS; assay: Cytotoxicity against human AGS cells after 24 hrs by neutral red uptake assay; assay type: cell-based; in short: as §1
[4] = system: Mus musculus; assay: Gastroprotective activity in Swiss albino mouse assessed as reduction in HCl/EtOH-induced gastric lesions at 40 mg/kg, po dosed 50 mins before HCl/EtOH challenge measured after 1 hr relative to control; assay type: functional, Stomach; parameters: scale not given: the % may be the effect or the level left
In short: (§2)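 Male Swiss albino mice (30 ± 3 g) were randomized into groups of 7 and fasted 24 h with free water, then dosed orally. Controls received 12% Tween 80. Mice were killed 1 h after HCl/EtOH. Stomachs were inflated with saline, fixed in 5% formalin for 30 min and opened along the greater curvature. Lesion index was the summed lesion length (mm), compared with controls by ANOVA/Dunnett.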

[5] = system: HepG2; assay: Cytotoxicity against human HepG2 cells after 24 hrs by neutral red uptake assay; assay type: cell-based; conditions: HepG2, 24 h; in short: as §1
[6] = system: Mus musculus; assay: Gastroprotective activity in Swiss albino mouse assessed as reduction in HCl/EtOH-induced gastric lesions at 10 mg/kg, po dosed 50 mins before HCl/EtOH challenge measured after 1 hr relative to control; assay type: functional, Stomach; parameters: scale not given: the % may be the effect or the level left; in short: as §2

Structure (SMILES) | IC50 [1] | Activity [2] | IC50 [3] | Activity [4] | IC50 [5] | Activity [6]
CC(C)c1cc2c3c(c1O)OC(=O)[C@@]31CCCC(C)(C)[C@@H]1CC2 | 293 µM | 30.6% | 246 µM | 59.5% | 240 µM | 20.8%
CC(=O)Oc1c(C(C)C)cc2c3c1OC(=O)[C@@]31CCCC(C)(C)[C@@H]1CC2 | 290 µM | – | 275 µM | 62% | 294 µM | –
CC(C)c1cc2c3c(c1OC(=O)Cc1c[nH]c4ccccc14)OC(=O)[C@@]31CCCC(C)(C)[C@@H]1CC2 | 109 µM | – | 85.6 µM | 51% | 251 µM | –
CC(C)c1cc2c3c(c1OC(=O)c1cccnc1)OC(=O)[C@@]31CCCC(C)(C)[C@@H]1CC2 | 296 µM | – | 280 µM | 9% | 264 µM | –
CCCCCCCCCCCCCCCC(=O)Oc1c(C(C)C)cc2c3c1OC(=O)[C@@]31CCCC(C)(C)[C@@H]1CC2 | > 1000 µM | – | > 1000 µM | 65% | > 1000 µM | –
Cc1c(OCC(F)(F)F)ccnc1C[S+]([O-])c1nc2ccccc2[nH]1 (stereo unspecified) [LANSOPRAZOLE] | – | 80% | – | – | – | –
CCCCCCCCCCCC(=O)Oc1c(C(C)C)cc2c3c1OC(=O)[C@@]31CCCC(C)(C)[C@@H]1CC2 | > 1000 µM | – | 413 µM | 36% | > 1000 µM | –
CC(C)C(=O)Oc1c(C(C)C)cc2c3c1OC(=O)[C@@]31CCCC(C)(C)[C@@H]1CC2 | 119 µM | – | 105 µM | 72% | 112 µM | –
CCCCC/C=C/C/C=C/CCCCCCCC(=O)Oc1c(C(C)C)cc2c3c1OC(=O)[C@@]31CCCC(C)(C)[C@@H]1CC2 | 293 µM | – | 253 µM | 45% | 289 µM | –
CC(C)c1cc2c(c(O)c1O)[C@@]1(C(=O)O)CCCC(C)(C)[C@@H]1CC2 [CARNOSIC ACID] | 21.8 µM | – | 89.8 µM | – | 41.3 µM | –
CC(C)c1cc2c3c(c1OC(=O)c1ccccc1C(=O)Oc1c(C(C)C)cc4c5c1OC(=O)[C@]51CCCC(C)(C)C1CC4)OC(=O)[C@@]31CCCC(C)(C)[C@@H]1CC2 (stereo partly specified) | 678 µM | – | 375 µM | 15% | 611 µM | –
CCCC(=O)Oc1c(C(C)C)cc2c3c1OC(=O)[C@@]31CCCC(C)(C)[C@@H]1CC2 | 44.4 µM | – | 99.5 µM | 82% | 56.1 µM | –
CCCCCCCC/C=C/CCCCCCCC(=O)Oc1c(C(C)C)cc2c3c1OC(=O)[C@@]31CCCC(C)(C)[C@@H]1CC2 | > 1000 µM | – | 822 µM | 70% | > 1000 µM | –
COc1c(C(C)C)cc2c3c1OC(=O)[C@@]31CCCC(C)(C)[C@@H]1CC2 | 31.9 µM | – | 26.7 µM | 71% | 58.1 µM | –
CCC(=O)Oc1c(C(C)C)cc2c3c1OC(=O)[C@@]31CCCC(C)(C)[C@@H]1CC2 | 125 µM | – | 113 µM | 59% | 196 µM | –
CC(C)c1cc2c3c(c1OC(=O)CCCc1c[nH]c4ccccc14)OC(=O)[C@@]31CCCC(C)(C)[C@@H]1CC2 | 54.5 µM | – | 46.8 µM | 50% | 120 µM | –
CC(C)c1cc2c3c(c1OC(=O)CCl)OC(=O)[C@@]31CCCC(C)(C)[C@@H]1CC2 | 130 µM | – | 103 µM | 81% | 203 µM | –
CC(C)c1cc2c3c(c1OC(=O)c1ccccc1)OC(=O)[C@@]31CCCC(C)(C)[C@@H]1CC2 | 512 µM | – | 503 µM | 48% | 510 µM | –
CC(C)c1cc2c3c(c1OC(=O)CCC(=O)Oc1c(C(C)C)cc4c5c1OC(=O)[C@]51CCCC(C)(C)C1CC4)OC(=O)[C@@]31CCCC(C)(C)[C@@H]1CC2 (stereo partly specified) | > 1000 µM | – | 623 µM | 62% | > 1000 µM | –
COc1c(C(C)C)cc2c(c1O)[C@@]1(C(=O)O)CCCC(C)(C)[C@@H]1CC2 | 54.9 µM | – | 45.2 µM | – | 43.5 µM | –
CC(C)c1cc2c3c(c1OC(=O)Cc1ccccc1)OC(=O)[C@@]31CCCC(C)(C)[C@@H]1CC2 | 516 µM | – | 133 µM | 44% | 522 µM | –
